Data: ChEMBL document CHEMBL1806361, “Discovery of potent, selective, and orally bioavailable quinoline-based dipeptidyl peptidase IV inhibitors targeting Lys554” (Bioorg Med Chem, 2011)

How the values were obtained:
[1] = Volume of distribution at steady state in rat at 1 mg/kg, po and 0.1 mg/kg, iv by LC/MS/MS; assay type: ADME, organism-based; conditions: in vivo, read-out: Vdss
How it was run: (§1)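 Compound given orally at 1.0 mg/kg and intravenously at 0.1 mg/kg to rats and dogs. Blood sampled after dosing and spun to plasma. Plasma deproteinized with acetonitrile containing internal standard, then centrifuged. Supernatant diluted in 0.01 M ammonium acetate and spun again before LC/MS/MS quantitation. Values are means and SD of three experiments.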

Canis familiaris [2] = assay: Oral bioavailability in dog at 1 mg/kg by LC/MS/MS; assay type: ADME, organism-based, Canis lupus familiaris; conditions: in vivo; how it was run: as §1
[3] = Metabolic stability in dog liver microsomes at 1 uM after 60 mins by HPLC with UV detectors in presence of NADPH; assay type: ADME, Canis lupus familiaris, Microsome; conditions: read-out: Stability
How it was run: (§2)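 Hepatic microsomes (0.2 mg protein/mL final) and compound (1 µM final) were mixed on ice. Reaction started with NADPH, run 60 min at 37 °C, and stopped with ice-cold acetonitrile. Zero-time controls were quenched before compound addition.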

Rattus norvegicus [4] = assay: AUC in rat at 1 mg/kg, po by LC/MS/MS; assay type: ADME, organism-based, Plasma; set-up: dose 1 mg/kg, route oral; conditions: in vivo; how it was run: as §1
Rattus norvegicus [5] = assay: Oral bioavailability in rat at 1 mg/kg by LC/MS/MS; assay type: ADME, organism-based; conditions: in vivo; how it was run: as §1
Canis familiaris [6] = assay: AUC in dog at 1 mg/kg, po by LC/MS/MS; assay type: ADME, organism-based, Canis lupus familiaris, Plasma; set-up: dose 1 mg/kg, route oral; conditions: in vivo; how it was run: as §1
[7] = Metabolic stability in human liver microsomes at 1 uM after 60 mins by HPLC with UV detectors in presence of NADPH; assay type: ADME, Microsome; conditions: read-out: Stability; how it was run: as §2
[8] = Solubility of the compound in water at pH 6.8 by HPLC analysis; assay type: physicochemical
[9] = Metabolic stability in rat liver microsomes at 1 uM after 60 mins by HPLC with UV detectors in presence of NADPH; assay type: ADME, Microsome; conditions: read-out: Stability; how it was run: as §2
[10] = Volume of distribution at steady state in dog at 1 mg/kg, po and 0.1 mg/kg, iv by LC/MS/MS; assay type: ADME, organism-based, Canis lupus familiaris; conditions: in vivo, read-out: Vdss; how it was run: as §1

Vd [1]: 10.7 L/kg
F (Canis familiaris [2]): 49.2%
microsomal CLint at 1 µM [3]: 2 µL/min/mg
AUC (Rattus norvegicus [4]): 28.5 ng·h/mL
F (Rattus norvegicus [5]): 8%
AUC (Canis familiaris [6]): 1410 ng·h/mL
microsomal CLint at 1 µM [7]: 16 µL/min/mg
solubility [8]: > 5000 µg/mL
microsomal CLint at 1 µM [9]: 96 µL/min/mg
Vd [10]: 1.49 L/kg
SMILES: Cc1ccc(-c2c(CN)c(CC(C)C)nc3ccc(N4CC(=O)NCC4=O)cc23)cc1.Cl.Cl
